Test results taken from ChEMBL document CHEMBL5653624 (Biochem Pharmacol, 2016).
Calls of active or inactive are those of the source. No cut-off for these calls is given here.

Tested on: RAW264.7
Experiment: Antiinflammatory activity in LPS/IFNgamma-stimulated mouse RAW264.7 cells assessed as reduction in HDAC1 expression preincubated for 20 hrs followed by LPS/IFNgamma stimulation and measured after 4 hrs by Western blot analysis
Format: functional, cell-based
Settings: time 24.0 hrs
Summary of the method: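 RAW 264.7 cells were LPS/IFNγ-stimulated after inhibitor exposure, then lysed in Hepes/Triton buffer containing DTT, butyrate and protease inhibitors, freeze-thawed and cleared. Immunoblot with milk blocking and overnight primary antibody at 4 °C. Densitometry normalized to β-actin, LPS/IFNγ control set at 100%. Mean ± SD of 4 independent experiments.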

Nc1cc(F)ccc1NC(=O)/C=C/c1cnn(C/C=C/c2ccccc2)c1
Activity: Active
